Calls of active or inactive are those of the source. The calls are words filed in the database; no cut-off is given here.
How the values were obtained:
Histone deacetylase 1 [1] = molecular target: T1, Histone deacetylase 1 (Homo sapiens, UniProt Q13547); test: Inhibition of recombinant human HDAC1 using ZMAL (Z-(Ac)Lys-AMC as substrate incubated for 20 mins at 10 uM and measured by homogenous fluorescence assay relative to control
[2] = molecular target: T2, Protein deacetylase HDAC6 (Homo sapiens, UniProt Q9UBN7); test: Inhibition of recombinant human HDAC6 using ZMAL (Z-(Ac)Lys-AMC as substrate incubated for 20 mins and measured by homogenous fluorescence assay
T2 sequence (Q9UBN7 whole entry): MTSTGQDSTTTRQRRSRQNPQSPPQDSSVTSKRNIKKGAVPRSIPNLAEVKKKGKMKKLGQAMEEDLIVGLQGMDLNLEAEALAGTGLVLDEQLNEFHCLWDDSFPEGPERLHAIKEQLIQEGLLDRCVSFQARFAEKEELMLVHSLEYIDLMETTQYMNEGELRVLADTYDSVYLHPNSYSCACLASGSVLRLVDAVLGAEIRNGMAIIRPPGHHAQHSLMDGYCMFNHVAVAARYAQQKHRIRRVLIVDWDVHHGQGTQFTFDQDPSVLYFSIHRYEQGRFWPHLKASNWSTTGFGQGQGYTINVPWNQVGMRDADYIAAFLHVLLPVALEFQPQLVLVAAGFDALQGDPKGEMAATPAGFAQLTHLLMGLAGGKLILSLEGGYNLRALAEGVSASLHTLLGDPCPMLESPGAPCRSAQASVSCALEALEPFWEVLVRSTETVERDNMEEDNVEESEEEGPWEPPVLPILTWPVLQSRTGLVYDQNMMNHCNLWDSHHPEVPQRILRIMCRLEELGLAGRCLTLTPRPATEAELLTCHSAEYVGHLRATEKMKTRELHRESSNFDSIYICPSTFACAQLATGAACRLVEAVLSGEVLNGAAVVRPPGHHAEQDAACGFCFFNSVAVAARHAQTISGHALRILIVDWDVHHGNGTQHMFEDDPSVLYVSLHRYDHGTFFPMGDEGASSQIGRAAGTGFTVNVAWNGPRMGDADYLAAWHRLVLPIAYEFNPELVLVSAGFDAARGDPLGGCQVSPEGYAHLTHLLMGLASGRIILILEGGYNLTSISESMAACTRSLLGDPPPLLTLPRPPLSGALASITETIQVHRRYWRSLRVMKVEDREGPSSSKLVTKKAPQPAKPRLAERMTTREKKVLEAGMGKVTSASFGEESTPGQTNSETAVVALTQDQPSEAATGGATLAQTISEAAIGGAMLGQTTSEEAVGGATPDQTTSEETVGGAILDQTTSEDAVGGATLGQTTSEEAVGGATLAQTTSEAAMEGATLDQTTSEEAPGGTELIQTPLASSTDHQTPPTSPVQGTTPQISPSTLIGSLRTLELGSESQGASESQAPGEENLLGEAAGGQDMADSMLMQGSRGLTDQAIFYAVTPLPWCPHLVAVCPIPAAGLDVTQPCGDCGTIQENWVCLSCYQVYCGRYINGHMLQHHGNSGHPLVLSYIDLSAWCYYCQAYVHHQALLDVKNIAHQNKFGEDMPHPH

Histone deacetylase 8 = molecular target: T3, Histone deacetylase 8 (Homo sapiens, UniProt Q9BY41); test: Inhibition of recombinant human HDAC8 using H2N-Arg- His-Lys(Ac)-Lys(Ac)-AMC as substrate incubated for 90 mins and measured after 20 mins by fluorescence assay
T3 sequence (Q9BY41 whole entry): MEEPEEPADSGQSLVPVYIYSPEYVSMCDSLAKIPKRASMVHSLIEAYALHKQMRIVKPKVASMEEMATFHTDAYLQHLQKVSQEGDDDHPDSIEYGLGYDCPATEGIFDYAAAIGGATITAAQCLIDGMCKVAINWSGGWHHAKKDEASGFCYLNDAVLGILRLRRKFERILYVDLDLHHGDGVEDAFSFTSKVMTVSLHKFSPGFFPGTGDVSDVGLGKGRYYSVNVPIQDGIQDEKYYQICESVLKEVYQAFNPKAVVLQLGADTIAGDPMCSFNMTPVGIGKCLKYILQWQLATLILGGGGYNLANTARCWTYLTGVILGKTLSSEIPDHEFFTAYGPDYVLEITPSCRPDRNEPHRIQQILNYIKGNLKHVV
Summary of the method: (§1)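 Recombinant hHDAC8 run per a commercial fluorometric HDAC8 kit protocol. Substrate H2N-Arg-His-Lys(Ac)-Lys(Ac)-AMC at 50 μM with enzyme and rising inhibitor concentrations, 90 min at 37 °C. Stop solution with inhibitor plus trypsin added, developed 20 min at 37 °C. Read at Ex 355/Em 460 nm.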

HEK293 = test: Cytotoxicity against human HEK293 cells assessed as cell viability at 50 uM measured after 24 hrs by Alamar Blue assay; format: toxicity, cell-based; settings: hek293, 24 h
Histone deacetylase 1 [3] = molecular target: T1, Histone deacetylase 1; test: Inhibition of recombinant human HDAC1 using ZMAL (Z-(Ac)Lys-AMC as substrate incubated for 20 mins at 1 uM and measured by homogenous fluorescence assay relative to control
[4] = molecular target: T4, Polyamine deacetylase HDAC10 (Danio rerio, UniProt F1QCV2); test: Inhibition of zebra fish HDAC10 using Ac-spermidine-AMC as substrate incubated for 25 mins and measured by fluorescence assay
T4 sequence (F1QCV2 whole entry): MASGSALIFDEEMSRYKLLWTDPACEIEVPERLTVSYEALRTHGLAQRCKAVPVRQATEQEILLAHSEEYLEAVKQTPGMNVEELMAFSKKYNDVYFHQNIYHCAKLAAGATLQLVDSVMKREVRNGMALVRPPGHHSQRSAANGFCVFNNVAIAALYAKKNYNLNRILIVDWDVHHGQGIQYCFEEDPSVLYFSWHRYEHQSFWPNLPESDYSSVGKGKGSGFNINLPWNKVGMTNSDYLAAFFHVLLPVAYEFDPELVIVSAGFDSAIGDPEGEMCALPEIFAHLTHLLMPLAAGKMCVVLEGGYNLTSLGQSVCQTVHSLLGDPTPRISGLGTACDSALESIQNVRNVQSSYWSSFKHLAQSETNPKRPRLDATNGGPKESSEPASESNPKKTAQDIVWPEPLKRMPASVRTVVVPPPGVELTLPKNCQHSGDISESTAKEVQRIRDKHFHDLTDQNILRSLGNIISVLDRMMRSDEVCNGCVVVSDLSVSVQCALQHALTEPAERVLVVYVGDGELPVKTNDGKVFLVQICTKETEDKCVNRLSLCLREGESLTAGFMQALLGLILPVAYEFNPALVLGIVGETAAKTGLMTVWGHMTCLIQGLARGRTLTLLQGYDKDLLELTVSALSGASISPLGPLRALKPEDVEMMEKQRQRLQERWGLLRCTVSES
Summary of the method: (§2)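 Ac-spermidine-AMC at 10.5 μM final in pH 7.9 phosphate buffer (NaCl, EDTA, glycerol, Mesna, Tween 20); inhibitors in DMSO. 25 min at 25 °C, stopped with NDA in borate pH 9.5. Read at Ex 330/Em 390 nm; IC50 by nonlinear regression.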

[5] = molecular target: T5, Protein deacetylase HDAC6 (Homo sapiens) (UniProt Q9UBN7); test: Inhibition of recombinant human HDAC6 using ZMAL (Z-(Ac)Lys-AMC as substrate incubated for 20 mins at 10 uM and measured by homogenous fluorescence assay relative to control
T5 sequence (whole entry): T2 sequence (Q9UBN7 whole entry)

[6] = molecular target: T5, Protein deacetylase HDAC6 (Homo sapiens); test: Inhibition of recombinant human HDAC6 using ZMAL (Z-(Ac)Lys-AMC as substrate incubated for 20 mins at 1 uM and measured by homogenous fluorescence assay relative to control
SK-N-BE(2)-C = test: Induction of autophagy in human SK-N-BE(2)-C cells assessed as increase in lysosomal compartment measured by pH-dependent LysoTracker DND-99 fluorescence assay; format: functional, cell-based
Summary of the method: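 SK-N-BE(2)-C neuroblastoma cells seeded at 1.5 × 10^5 per well, treated 24 h, then stained 1 h with 50 nM LysoTracker Red DND-99 in medium under standard culture conditions. Washed in ice-cold phenol-red-free RPMI, trypsinized 3 min at 37 °C, pelleted, resuspended in ice-cold phenol-red-free RPMI before measurement.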

MV4-11 [7] = test: Induction of autophagy in human MV4-11 cells assessed as increase in autophagic vesicles at 2 to 15 uM measured by cyto-ID green staining based flow cytometry assay; format: functional, cell-based; settings: dose 2-15 µM
Summary of the method: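 MV4-11 cells exposed 2–15 μM for 24 h at 37 °C, 5% CO2, with 10 μM chloroquine added to all samples; solvent-treated control. Harvested, PBS-washed, stained with Cyto-ID Green (1:1000 in phenol-red-free RPMI with 5% FCS, 30 min, 37 °C), washed twice, read by flow cytometry. n = 3; two-way ANOVA.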

[8] = molecular target: T6, Histone deacetylase 8 (Homo sapiens) (UniProt Q9BY41); test: Inhibition of recombinant human HDAC8 using H2N-Arg- His-Lys(Ac)-Lys(Ac)-AMC as substrate incubated for 90 mins at 1 uM and measured after 20 mins by fluorescence assay relative to control; summary of the method: as §1
T6 sequence (whole entry): T3 sequence (Q9BY41 whole entry)

[9] = molecular target: T7, Polyamine deacetylase HDAC10 (Danio rerio) (UniProt F1QCV2); test: Inhibition of zebra fish HDAC10 using Ac-spermidine-AMC as substrate incubated for 25 mins at 10 uM and measured by fluorescence assay relative to control; summary of the method: as §2
T7 sequence (whole entry): T4 sequence (F1QCV2 whole entry)

[10] = molecular target: T6, Histone deacetylase 8 (Homo sapiens); test: Inhibition of recombinant human HDAC8 using H2N-Arg- His-Lys(Ac)-Lys(Ac)-AMC as substrate incubated for 90 mins at 10 uM and measured after 20 mins by fluorescence assay relative to control; summary of the method: as §1
Histone deacetylase 1 [11] = molecular target: T1, Histone deacetylase 1; test: Inhibition of recombinant human HDAC1 using ZMAL (Z-(Ac)Lys-AMC as substrate incubated for 20 mins and measured by homogenous fluorescence assay
[12] = molecular target: T5, Protein deacetylase HDAC6 (Homo sapiens); test: Inhibition of HDAC6 in human MV4-11 cells assessed as fold-induction of tubulin acetylation at 15 uM measured by immunoblotting method; format: cell-based
Summary of the method: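 MV4–11 cells treated 24 h with 2–15 μM test compounds or 0.5 μM marbostat-100 as HDAC6 reference, with solvent control. Whole-cell lysates immunoblotted for acetylated tubulin-α, β-actin as loading control. Blots quantified and expressed as fold change over untreated cells; n = 2.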

MV4-11 [13] = test: Induction of autophagy in human MV4-11 cells assessed as slight increase in HDAC10 at 2 to 15 uM measured by immunoblotting method; format: functional, cell-based; settings: dose 2-15 µM
[14] = molecular target: T7, Polyamine deacetylase HDAC10 (Danio rerio); test: Inhibition of zebra fish HDAC10 using Ac-spermidine-AMC as substrate incubated for 25 mins at 1 uM and measured by fluorescence assay relative to control; summary of the method: as §2

T1 sequence (Q13547 whole entry): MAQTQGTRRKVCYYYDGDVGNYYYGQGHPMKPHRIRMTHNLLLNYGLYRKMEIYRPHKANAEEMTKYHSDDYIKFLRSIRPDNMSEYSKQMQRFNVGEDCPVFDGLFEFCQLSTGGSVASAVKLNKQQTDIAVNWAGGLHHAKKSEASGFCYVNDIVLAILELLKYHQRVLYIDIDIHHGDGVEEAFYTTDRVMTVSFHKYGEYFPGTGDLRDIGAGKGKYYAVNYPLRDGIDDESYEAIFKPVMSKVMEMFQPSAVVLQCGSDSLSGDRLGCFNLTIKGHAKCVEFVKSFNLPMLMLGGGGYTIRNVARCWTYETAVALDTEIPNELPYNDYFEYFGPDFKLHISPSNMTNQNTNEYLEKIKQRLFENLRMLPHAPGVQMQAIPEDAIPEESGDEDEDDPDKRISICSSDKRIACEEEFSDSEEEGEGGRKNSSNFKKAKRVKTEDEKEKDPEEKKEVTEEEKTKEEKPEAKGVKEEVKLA

| Compound | inhibition (Histone deacetylase 1 [1]) [%] | IC50 [2] [nM] | IC50 (Histone deacetylase 8) [nM] | inhibition (Histone deacetylase 1 [3]) [%] | IC50 [4] [nM] | Activity (HEK293) [%] | also measured |
| --- | --- | --- | --- | --- | --- | --- | --- |
| O=C(NO)c1ccc(CNCc2ccsc2)cc1 | 50 | 177 | 1900 | 16 | 24 | 81.5 | – |
| O=C(/C=C/C1CCN(CCc2c[nH]c3ccccc23)CC1)NO | 54 | 4800 | – | 7 | 29 | 77.3 | Activity (SK-N-BE(2)-C): Active; Activity (MV4-11 [7]): Active |
| O=C(/C=C/C1CCN(Cc2ccccc2)CC1)NO | 62 | – | – | 12 | 530 | 100.9 | inhibition [5]: 89%; inhibition [6]: 34% |
| O=C(/C=C/C1CCN(CCc2ccccc2)CC1)NO | – | 4400 | – | – | 11 | 54.4 | IC50 (Histone deacetylase 1 [11]): 16000 nM |
| O=C(NO)c1ccc(CNCc2ccccc2)cc1 | 49 | 210 | 3500 | 19 | 37 | 77.1 | – |
| CN1CCc2c(c3ccccc3n2Cc2ccc(C(=O)NO)cc2)C1 [TUBASTATIN A] | – | – | – | – | 220 | – | – |
| Cc1ccc(CN2CCC(/C=C/C(=O)NO)CC2)cc1 | – | – | – | – | – | 104.9 | inhibition [9]: 23% |
| O=C(/C=C/C1CCN(Cc2cccc3ccccc23)CC1)NO | – | 3700 | – | – | 20 | 51.6 | IC50 (Histone deacetylase 1 [11]): 3000 nM; fold change (FC) [12]: 36; Activity (MV4-11 [13]): Active |
| O=C(NO)c1ccc(CN2CCCCC2)cc1 | – | – | – | – | – | 92.6 | inhibition [8]: 5%; inhibition [14]: 4% |

More lines, main results first:

| inhibition (Histone deacetylase 1 [1]) [%] | IC50 [2] [nM] | IC50 (Histone deacetylase 8) [nM] | inhibition (Histone deacetylase 1 [3]) [%] | IC50 [4] [nM] | Compound | Activity (HEK293) [%] | also measured |
| --- | --- | --- | --- | --- | --- | --- | --- |
| 67 | – | – | 24 | 60 | O=C(/C=C/C1CCN(Cc2cccc(Cl)c2)CC1)NO | 88.6 | inhibition [5]: 83%; inhibition [6]: 40% |
| 54 | 280 | – | 6 | 43 | CN1CCN(Cc2ccc(C(=O)NO)cc2)CC1 | 86.4 | – |
| 56 | – | – | 22 | – | O=C(/C=C/C1CCN(Cc2ccc(-c3ccccc3)cc2)CC1)NO | 55 | inhibition [8]: 54%; inhibition [9]: 46%; inhibition [10]: 91%; inhibition [5]: 72%; inhibition [6]: 29% |
| 67 | 2420 | 920 | 12 | 58 | Cn1cc(CN2CCC(/C=C/C(=O)NO)CC2)c2ccccc21 | 68.2 | fold change (FC) [12]: 36; Activity (MV4-11 [13]): Active |
| 68 | 158 | 3200 | 15 | 106 | O=C(NO)c1ccc(CNCc2cccs2)cc1 | 71.6 | – |
| – | 430 | 950 | – | 33 | O=C(/C=C/C1CCN(Cc2ccc(Cl)cc2)CC1)NO | 84.6 | IC50 (Histone deacetylase 1 [11]): 9000 nM |
| 66 | 1400 | 1300 | 29 | 62 | O=C(/C=C/C1CCN(Cc2csc3ccccc23)CC1)NO | 88.2 | – |

Reference: ChEMBL document CHEMBL5131507, “Identification of histone deacetylase 10 (HDAC10) inhibitors that modulate autophagy in transformed cells” (Eur J Med Chem, 2022)
